According to ChEMBL document CHEMBL4665798, “Novel Human Urate Transporter 1 Inhibitors as Hypouricemic Drug Candidates with Favorable Druggability” (J Med Chem, 2020):

Test system: Mus musculus
Test: Hypouricemic activity in Kunming mouse model of xanthine/potassium oxonate-induced acute hyperuricemia assessed as decrease in serum uric acid level at 2 mg/kg administered 3 hrs prior to xanthine/potassium oxonate and measured after 6 hrs relative to control
Type: functional
Design: scale not given: the % may be the effect or the level left
Settings: time 9 hrs
Method in brief: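 Male Kunming mice, hyperuricemia induced by intragastric xanthine plus subcutaneous potassium oxonate (0.2 mL each). […] Groups: normal vehicle, untreated model, active control, test. Serum uric acid measured. Decrease ratio = (model SUA − compound SUA)/(model SUA − vehicle SUA).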

SMILES | Activity | Activity (2 mg/kg)
O=C(O)CCCSc1nc2cccnc2n1-c1ccc(C2CC2)c2ccccc12 | 1.07% | 
Cc1cc(C)c(-n2c(SC(C)(C)C(=O)O)nc3cccnc32)c(C)c1 | -4.96% | 
CC(Sc1nc2cnccc2n1-c1ccc(C#N)c2ccccc12)C(=O)O (stereo unspecified) | 27.84% | 
CCOC(=O)C1(Sc2nc3cnccc3n2-c2ccc(C#N)c3ccccc23)CCC1 | 14.44% | 
CCOC(=O)CSc1nc2ncccc2n1-c1ccc(C2CC2)c2ccccc12 | 33.56% | 
COC(=O)CCCSc1nc2cnccc2n1-c1ccc(C#N)c2ccccc12 | 8.96% | 
CCOC(=O)C(C)Sc1nc2cnccc2n1-c1ccc(C2CC2)c2ccccc12 (stereo unspecified) | 49.46% | 
CC(C)(C)S(=O)(=O)NC(=O)CSc1nnc(Br)n1-c1ccc(C2CC2)c2ccccc12 | 5.94% | 
CCOC(=O)C(C)Sc1nc2cccnc2n1-c1c(C)cc(C)cc1C (stereo unspecified) | 22.34% | 
CS(=O)(=O)NC(=O)CSc1nnc(Br)n1-c1ccc(C2CC2)c2ccccc12 | 81.53% | 
CCOC(=O)C1(Sc2nc3ncccc3n2-c2ccc(C3CC3)c3ccccc23)CCC1 | 47.9% | 
O=C(CSc1nnc(Br)n1-c1ccc(C2CC2)c2ccccc12)NS(=O)(=O)c1ccc(F)cc1 | 75.17% | 
Cc1cc(C)c(-n2c(SC(C)C(=O)O)nc3cccnc32)c(C)c1 (stereo unspecified) | 37.04% | 
CC(C)S(=O)(=O)NC(=O)CSc1nnc(Br)n1-c1ccc(C2CC2)c2ccccc12 | 11.99% | 
CCOC(=O)C(C)(C)Sc1nc2cccnc2n1-c1c(C)cc(C)cc1C | 41.56% | 
CCOC(=O)CSc1nc2cccnc2n1-c1cccc2ccccc12 | 4.03% | 
N#Cc1ccc(-n2c(SCCCC(=O)O)nc3ncccc32)c2ccccc12 | 20.3% | 
CCOC(=O)CCCSc1nc2cnccc2n1-c1ccc(C2CC2)c2ccccc12 | 47.37% | 
O=C(O)CSc1nc2cccnc2n1-c1cccc2ccccc12 | 2.25% | 
CCOC(=O)C1(Sc2nc3ncccc3n2-c2ccc(C#N)c3ccccc23)CCC1 | 34.56% | 
Cc1cc(C)c(-n2c(SCC(=O)O)nc3cccnc32)c(C)c1 | 18.26% | 
O=C(CSc1nnc(Br)n1-c1ccc(C2CC2)c2ccccc12)NS(=O)(=O)c1cccs1 | 63.94% | 

SMILES | Activity | Activity (2 mg/kg)
CCOC(=O)CCCSc1nc2cccnc2n1-c1cccc2ccccc12 | 37.38% | 
CCOC(=O)C(C)(C)Sc1nc2cnccc2n1-c1ccc(C2CC2)c2ccccc12 | 68.65% | 
O=C(CSc1nnc(Br)n1-c1ccc(C2CC2)c2ccccc12)NS(=O)(=O)C1CC1 | 17.54% | 
CCOC(=O)C(C)(C)Sc1nc2cccnc2n1-c1ccc(C2CC2)c2ccccc12 | 2.61% | 
Cc1cc(C)c(-n2c(SCCCC(=O)O)nc3cccnc32)c(C)c1 | 13.05% | 
CC(Sc1nc2cccnc2n1-c1cccc2ccccc12)C(=O)O (stereo unspecified) | -1.78% | 
CCOC(=O)CCCSc1nc2ncccc2n1-c1ccc(C2CC2)c2ccccc12 | 33.6% | 
N#Cc1ccc(-n2c(SCCCC(=O)O)nc3cnccc32)c2ccccc12 | 11.19% | 
COC(=O)CCSc1nc2cnccc2n1-c1ccc(C#N)c2ccccc12 | 11.47% | 
COC(=O)C(C)(C)Sc1nc2cnccc2n1-c1ccc(C#N)c2ccccc12 | 9.09% | 
CCOC(=O)CSc1nc2cnccc2n1-c1ccc(C2CC2)c2ccccc12 | 40.79% | 
CCOC(=O)CSc1nc2cccnc2n1-c1c(C)cc(C)cc1C | -2.2% | 
CC(C)(C)c1ccc(S(=O)(=O)NC(=O)CSc2nnc(Br)n2-c2ccc(C3CC3)c3ccccc23)cc1 | 15.1% | 
CC(C)(Sc1nc2cnccc2n1-c1ccc(C2CC2)c2ccccc12)C(=O)O | 37.89% | 
CCOC(=O)CSc1nc2cccnc2n1-c1ccc(C2CC2)c2ccccc12 | 41.96% | 
CCOC(=O)C(C)(C)Sc1nc2ncccc2n1-c1ccc(C#N)c2ccccc12 | 12.71% | 
O=C(O)CSc1nc2cccnc2n1-c1ccc(C2CC2)c2ccccc12 | 43.69% | 
CC(C)(Sc1nc2cccnc2n1-c1cccc2ccccc12)C(=O)O | 0.32% | 
CC(C)(Sc1nc2cnccc2n1-c1ccc(C#N)c2ccccc12)C(=O)O | 15.24% | 
CCOC(=O)C(C)Sc1nc2cccnc2n1-c1cccc2ccccc12 (stereo unspecified) | -1.84% | 
COC(=O)C(C)Sc1nc2cnccc2n1-c1ccc(C#N)c2ccccc12 (stereo unspecified) | 17.9% | 
CCOC(=O)C(C)Sc1nc2ncccc2n1-c1ccc(C2CC2)c2ccccc12 (stereo unspecified) | 35.37% | 

SMILES | Activity | Activity (2 mg/kg)
CCOC(=O)C(C)(C)Sc1nc2cccnc2n1-c1cccc2ccccc12 | 8.54% | 
CC(C)(Sc1nc2ncccc2n1-c1ccc(C2CC2)c2ccccc12)C(=O)O | 11.47% | 
CC(C)(Sc1nc2ncccc2n1-c1ccc(C#N)c2ccccc12)C(=O)O | 3.67% | 
O=C(O)CSc1nc2cnccc2n1-c1ccc(C2CC2)c2ccccc12 | 42.17% | 
COC(=O)CCSc1nc2ncccc2n1-c1ccc(C#N)c2ccccc12 | 5.12% | 
CCOC(=O)C(C)Sc1nc2cccnc2n1-c1ccc(C2CC2)c2ccccc12 (stereo unspecified) | 40.34% | 
N#Cc1ccc(-n2c(SCC(=O)O)nc3ncccc32)c2ccccc12 | 51.91% | 
O=C(O)CCCSc1nc2ncccc2n1-c1ccc(C2CC2)c2ccccc12 | 35.39% | 
CCOC(=O)CCCSc1nc2cccnc2n1-c1ccc(C2CC2)c2ccccc12 | 23.73% | 
N#Cc1ccc(-n2c(SCC(=O)O)nc3cnccc32)c2ccccc12 | 59.22% | 
O=C(CSc1nnc(Br)n1-c1ccc(C2CC2)c2ccccc12)NS(=O)(=O)c1ccc(Cl)s1 | 53.44% | 
N#Cc1ccc(-n2c(SC3(C(=O)O)CCC3)nc3ncccc32)c2ccccc12 | 60.74% | 
O=C(O)CCCSc1nc2cnccc2n1-c1ccc(C2CC2)c2ccccc12 | 56.26% | 
CCS(=O)(=O)NC(=O)CSc1nnc(Br)n1-c1ccc(C2CC2)c2ccccc12 | 11.04% | 
O=C(CSc1nnc(Br)n1-c1ccc(C2CC2)c2ccccc12)NS(=O)(=O)c1ccc(Cl)cc1 | 76.46% | 
CCOC(=O)CCCSc1nc2cccnc2n1-c1c(C)cc(C)cc1C | 11.19% | 
N#Cc1ccc(-n2c(SCCC(=O)O)nc3ncccc32)c2ccccc12 | 71.62% | 
O=C(O)CSc1nc2ncccc2n1-c1ccc(C2CC2)c2ccccc12 | 34.5% | 
O=C(O)CCCSc1nc2cccnc2n1-c1cccc2ccccc12 | 1.4% | 
COC(=O)CSc1nc2ncccc2n1-c1ccc(C#N)c2ccccc12 | 9.51% | 
O=C(O)C1(Sc2nc3cnccc3n2-c2ccc(C3CC3)c3ccccc23)CCC1 | 72.99% | 
CCCS(=O)(=O)NC(=O)CSc1nnc(Br)n1-c1ccc(C2CC2)c2ccccc12 | 24.06% | 

SMILES | Activity | Activity (2 mg/kg)
CCOC(=O)C1(Sc2nc3cnccc3n2-c2ccc(C3CC3)c3ccccc23)CCC1 | 41.35% | 
CCOC(=O)C(C)(C)Sc1nc2ncccc2n1-c1ccc(C2CC2)c2ccccc12 | 45.58% | 
COC(=O)CCCSc1nc2ncccc2n1-c1ccc(C#N)c2ccccc12 | 7.17% | 
CC(C)(Sc1nc2cccnc2n1-c1ccc(C2CC2)c2ccccc12)C(=O)O | -0.83% | 
N#Cc1ccc(-n2c(SC3(C(=O)O)CCC3)nc3cnccc32)c2ccccc12 | 27.36% | 
Cc1ccc(S(=O)(=O)NC(=O)CSc2nnc(Br)n2-c2ccc(C3CC3)c3ccccc23)cc1 | 79.41% | 
O=C(CSc1nnc(Br)n1-c1ccc(C2CC2)c2ccccc12)NS(=O)(=O)c1ccccc1 | 64.65% | 
COC(=O)C(C)Sc1nc2ncccc2n1-c1ccc(C#N)c2ccccc12 (stereo unspecified) | 13% | 
N#Cc1ccc(-n2c(SCCC(=O)O)nc3cnccc32)c2ccccc12 | 51.13% | 
O=C(CSc1nnc(Br)n1-c1ccc(C2CC2)c2ccccc12)NS(=O)(=O)c1ccc([N+](=O)[O-])cc1 | 66.71% | 
COC(=O)CSc1nc2cnccc2n1-c1ccc(C#N)c2ccccc12 | 14.54% | 
C[C@H](Sc1nc2ncccc2n1-c1ccc(C2CC2)c2ccccc12)C(=O)O (stereo in doubt; 44a) |  | 12.87%
C[C@@H](Sc1nc2ncccc2n1-c1ccc(C2CC2)c2ccccc12)C(=O)O (stereo in doubt; 44b) |  | 40.58%
C[C@H](Sc1nc2ncccc2n1-c1ccc(C2CC2)c2ccccc12)C(=O)O (stereo in doubt; 44c) |  | 31.02%
C[C@@H](Sc1nc2ncccc2n1-c1ccc(C2CC2)c2ccccc12)C(=O)O (stereo in doubt; 44d) |  | 98.04%
C[C@H](Sc1nc2cnccc2n1-c1ccc(C2CC2)c2ccccc12)C(=O)O (stereo in doubt; 54a) |  | 58.08%
C[C@@H](Sc1nc2cnccc2n1-c1ccc(C2CC2)c2ccccc12)C(=O)O (stereo in doubt; 54b) |  | 32.44%
C[C@H](Sc1nc2cnccc2n1-c1ccc(C2CC2)c2ccccc12)C(=O)O (stereo in doubt; 54c) |  | 93.54%
C[C@@H](Sc1nc2cnccc2n1-c1ccc(C2CC2)c2ccccc12)C(=O)O (stereo in doubt; 54d) |  | 57.89%
CCc1oc2ccccc2c1C(=O)c1cc(Br)c(O)c(Br)c1 [BENZBROMARONE] | 36% | 
